Measured values published in ChEMBL document CHEMBL1255444, “In vitro antibacterial activities of JNJ-Q2, a new broad-spectrum fluoroquinolone” (Antimicrob Agents Chemother, 2010).
Converted amounts (≈) assume the structure as drawn. The source made the active and inactive calls. The rule behind the calls is not given here.

Experiments:
Staphylococcus aureus [1] = test: Antibacterial activity against methicillin-resistant Staphylococcus aureus isolate OC8525 harboring wild type quinolone resistance-determining region assessed as >= 4 fold increase in bactericidal activity by broth microdilution method in presence of 20 ug/ml reserpine; assay type: functional, organism-based
Staphylococcus aureus [2] = test: Antibacterial activity against methicillin-resistant Staphylococcus aureus isolate OC11696 assessed as >= 4 fold increase in bactericidal activity by broth microdilution method in presence of 20 ug/ml reserpine; assay type: functional, organism-based
Staphylococcus aureus [3] = test: Antibacterial activity against methicillin-resistant Staphylococcus aureus isolate OC12501 assessed as >= 4 fold increase in bactericidal activity by broth microdilution method in presence of 20 ug/ml reserpine; assay type: functional, organism-based
Staphylococcus aureus [4] = test: Antibacterial activity against methicillin-resistant Staphylococcus aureus isolate OC8530 harboring gyrA S84L and parC I143V mutant gene assessed as >= 4 fold increase in bactericidal activity by broth microdilution method in presence of 20 ug/ml reserpine; assay type: functional, organism-based
Staphylococcus aureus [5] = test: Antibacterial activity against methicillin-resistant Staphylococcus aureus isolate OC4222 harboring gyrA S84L and parC S80F mutant gene assessed as >= 4 fold increase in bactericidal activity by broth microdilution method in presence of 20 ug/ml reserpine; assay type: functional, organism-based
Staphylococcus aureus [6] = test: Antibacterial activity against methicillin-resistant Staphylococcus aureus isolate OC17042 harboring gyrA S84L/G106D, parC S80F and parE D732N mutant gene assessed as >= 4 fold increase in bactericidal activity by broth microdilution method in presence of 20 ug/ml reserpine; assay type: functional, organism-based
Staphylococcus aureus [7] = test: Antibacterial activity against methicillin-resistant Staphylococcus aureus isolate OC11521 harboring gyrA S84L/S85P, parC E84G mutant gene assessed as >= 4 fold increase in bactericidal activity by broth microdilution method in presence of 20 ug/ml reserpine; assay type: functional, organism-based
Streptococcus pneumoniae [8] = test: Antibacterial activity against ciprofloxacin-resistant Streptococcus pneumoniae by broth microdilution method; assay type: functional
Outline: (§1)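 CLSI M07-A7 broth microdilution MIC. Medium was cation-adjusted Mueller-Hinton broth. For S. pneumoniae it was Mueller-Hinton supplemented with 5% lysed horse blood. CLSI quality-control strains were included as appropriate.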

Staphylococcus aureus [9] = test: Antibacterial activity against Staphylococcus aureus […] by broth microdilution method; assay type: functional; outline: as §1
Staphylococcus aureus [10] = test: Antibacterial activity against methicillin-resistant Staphylococcus aureus by broth microdilution method; assay type: functional; outline: as §1
Staphylococcus aureus [11] = test: Antibacterial activity against methicillin-, ciprofloxacin-resistant Staphylococcus aureus by broth microdilution method; assay type: functional; outline: as §1
[12] = system: Staphylococcus epidermidis; test: Antibacterial activity against methicillin-susceptible Staphylococcus epidermidis by broth microdilution method; assay type: functional
[13] = system: Staphylococcus epidermidis; test: Antibacterial activity against methicillin-resistant Staphylococcus epidermidis by broth microdilution method; assay type: functional
[14] = system: Staphylococcus epidermidis; test: Antibacterial activity against methicillin-, ciprofloxacin-resistant Staphylococcus epidermidis by broth microdilution method; assay type: functional
Streptococcus pyogenes = test: Antibacterial activity against Streptococcus pyogenes by broth microdilution method; assay type: functional
Outline: (§2)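 MICs by CLSI M07-A7 broth microdilution in cation-adjusted Mueller-Hinton medium. For S. pneumoniae the medium was supplemented with 5% lysed horse blood. CLSI quality control strains were run alongside as appropriate.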

Streptococcus agalactiae = test: Antibacterial activity against Streptococcus agalactiae by broth microdilution method; assay type: functional; outline: as §2
[15] = Antibacterial activity against Streptococcus sp. group C by broth microdilution method; assay type: functional
Outline: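 MICs by broth microdilution following CLSI M07-A7 in cation-adjusted Mueller-Hinton medium, using isolates from the J&JPRD culture collection. CLSI quality control strains were included as appropriate.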

Enterococcus faecalis = test: Antibacterial activity against Enterococcus faecalis ATCC 29212 by broth microdilution method; assay type: functional; outline: as §2
Enterococcus faecium = test: Antibacterial activity against Enterococcus faecium by broth microdilution method; assay type: functional; outline: as §2
Haemophilus influenzae = test: Antibacterial activity against Haemophilus influenzae by broth microdilution method; assay type: functional; outline: as §2
Moraxella catarrhalis = test: Antibacterial activity against Moraxella catarrhalis by broth microdilution method; assay type: functional; outline: as §2
Escherichia coli = test: Antibacterial activity against ciprofloxacin-resistant Escherichia coli by broth microdilution method; assay type: functional; outline: as §1
Klebsiella aerogenes = test: Antibacterial activity against Enterobacter aerogenes by broth microdilution method; assay type: functional; outline: as §2
Serratia marcescens = test: Antibacterial activity against Serratia marcescens by broth microdilution method; assay type: functional; outline: as §2
Proteus mirabilis = test: Antibacterial activity against Proteus mirabilis by broth microdilution method; assay type: functional; outline: as §2
Providencia stuartii = test: Antibacterial activity against Providencia stuartii by broth microdilution method; assay type: functional; outline: as §2
Citrobacter freundii = test: Antibacterial activity against Citrobacter freundii by broth microdilution method; assay type: functional; outline: as §2
Pseudomonas aeruginosa = test: Antibacterial activity against Pseudomonas aeruginosa ATCC 27853 by broth microdilution method; assay type: functional; outline: as §2
Staphylococcus aureus [16] = test: Antibacterial activity against methicillin-resistant Staphylococcus aureus isolate OC8532 harboring wild type quinolone resistance-determining region by agar dilution method; assay type: functional
Outline: (§3)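 CLSI agar dilution MIC on cation-adjusted Mueller-Hinton medium. These were the MIC values used for the resistance studies, and CLSI quality-control strains were included as appropriate.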

Staphylococcus aureus [17] = test: Antibacterial activity against methicillin-resistant Staphylococcus aureus isolate OC8525 harboring wild type quinolone resistance-determining region by agar dilution method; assay type: functional; outline: as §3
Staphylococcus aureus [18] = test: Antibacterial activity against methicillin-resistant Staphylococcus aureus isolate OC11150 harboring gyrA S84L and parC S80Y mutant gene by agar dilution method; assay type: functional
Outline: (§4)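 MICs for the resistance-selection studies were determined by CLSI agar dilution on Mueller-Hinton medium. For S. pneumoniae the medium was supplemented with 5% lysed horse blood. For MRSA fluctuation-assay strains an arithmetic agar dilution scheme was used for a more precise MIC.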

Staphylococcus aureus [19] = test: Antibacterial activity against methicillin-resistant Staphylococcus aureus isolate OC15425 harboring gyrA S84L and parC S80F mutant gene by agar dilution method; assay type: functional; outline: as §4
Streptococcus pneumoniae [20] = test: Antibacterial activity against Streptococcus pneumoniae ATCC 49619 by broth microdilution method; assay type: functional; outline: as §2

With `CC[n+]1c(-c2ccccc2)c2cc(N)ccc2c2ccc(N)cc21` the Activity (Staphylococcus aureus [1]) was “Active”, the Activity (Staphylococcus aureus [2]) was “Active” and the Activity (Staphylococcus aureus [3]) was “Active”. For the same compound, the Activity (Staphylococcus aureus [4]) was “Active”, the Activity (Staphylococcus aureus [5]) was “Active” and the Activity (Staphylococcus aureus [6]) was “Active”. For the same compound, the Activity (Staphylococcus aureus [7]) was “Active”.
For `CCn1cc(C(=O)O)c(=O)c2cc(F)c(N3CCNCC3)cc21`, the Activity (Staphylococcus aureus [1]) was “Active”, the Activity (Staphylococcus aureus [2]) was “Active” and the Activity (Staphylococcus aureus [3]) was “Active”. For the same compound, the Activity (Staphylococcus aureus [4]) was “Active”, the Activity (Staphylococcus aureus [5]) was “Active” and the Activity (Staphylococcus aureus [6]) was “Active”. For the same compound, the Activity (Staphylococcus aureus [7]) was “Active”.
In the case of `O=C(O)c1cn(C2CC2)c2cc(N3CCNCC3)c(F)cc2c1=O` [CIPROFLOXACIN], the MIC50 (Streptococcus pneumoniae [8]) is reported as 32 µg/mL (≈ 96.6 µM), the MIC90 (Streptococcus pneumoniae [8]) is reported as 64 µg/mL (≈ 193 µM) and the MIC50 (Staphylococcus aureus [9]) is reported as 16 µg/mL (≈ 48.3 µM). The MIC90 (Staphylococcus aureus [9]) was > 32 µg/mL, the MIC50 (Staphylococcus aureus [10]) was 16 µg/mL (≈ 48.3 µM) and the MIC90 (Staphylococcus aureus [10]) was > 32 µg/mL. For the same compound, the MIC50 (Staphylococcus aureus [11]) was > 32 µg/mL, the MIC90 (Staphylococcus aureus [11]) was 32 µg/mL (≈ 96.6 µM) and the MIC50 [12] was 0.25 µg/mL (≈ 0.754 µM). It also gave an MIC90 [12] of 0.5 µg/mL (≈ 1.51 µM), an MIC50 [13] of 16 µg/mL (≈ 48.3 µM) and an MIC90 [13] of 64 µg/mL (≈ 193 µM). It also gave an MIC50 [14] of 64 µg/mL (≈ 193 µM), an MIC90 [14] of 128 µg/mL (≈ 386 µM) and an MIC50 (Streptococcus pyogenes) of 0.5 µg/mL (≈ 1.51 µM). It also gave an MIC90 (Streptococcus pyogenes) of 1 µg/mL (≈ 3.02 µM), an MIC50 (Streptococcus agalactiae) of 1 µg/mL (≈ 3.02 µM) and an MIC90 (Streptococcus agalactiae) of 1 µg/mL (≈ 3.02 µM). The MIC50 [15] was 0.25 µg/mL (≈ 0.754 µM), the MIC90 [15] was 1 µg/mL (≈ 3.02 µM) and the MIC50 (Enterococcus faecalis) was 1 µg/mL (≈ 3.02 µM). For the same compound, the MIC90 (Enterococcus faecalis) was > 16 µg/mL, the MIC50 (Enterococcus faecium) was 4 µg/mL (≈ 12.1 µM) and the MIC90 (Enterococcus faecium) was > 16 µg/mL. For the same compound, the MIC (Haemophilus influenzae) was 0.008 µg/mL (≈ 0.0241 µM), the MIC50 (Haemophilus influenzae) was 0.008 µg/mL (≈ 0.0241 µM) and the MIC90 (Haemophilus influenzae) was 0.015 µg/mL (≈ 0.0453 µM). It also gave an MIC50 (Moraxella catarrhalis) of 0.06 µg/mL (≈ 0.181 µM), an MIC90 (Moraxella catarrhalis) of 0.06 µg/mL (≈ 0.181 µM) and an MIC50 (Escherichia coli) of 64 µg/mL (≈ 193 µM). It also gave an MIC90 (Escherichia coli) of 256 µg/mL (≈ 773 µM), an MIC50 (Klebsiella aerogenes) of 0.03 µg/mL (≈ 0.0905 µM) and an MIC90 (Klebsiella aerogenes) of 0.03 µg/mL (≈ 0.0905 µM). It also gave an MIC50 (Serratia marcescens) of 0.12 µg/mL (≈ 0.362 µM), an MIC90 (Serratia marcescens) of 0.25 µg/mL (≈ 0.754 µM) and an MIC50 (Proteus mirabilis) of 0.03 µg/mL (≈ 0.0905 µM). For the same compound, the MIC90 (Proteus mirabilis) was 0.06 µg/mL (≈ 0.181 µM), the MIC50 (Providencia stuartii) was 32 µg/mL (≈ 96.6 µM) and the MIC90 (Providencia stuartii) was 64 µg/mL (≈ 193 µM). For the same compound, the MIC50 (Citrobacter freundii) was 2 µg/mL (≈ 6.04 µM), the MIC90 (Citrobacter freundii) was > 4 µg/mL and the MIC50 (Pseudomonas aeruginosa) was 0.25 µg/mL (≈ 0.754 µM). For the same compound, the MIC90 (Pseudomonas aeruginosa) was 0.5 µg/mL (≈ 1.51 µM), the MIC (Staphylococcus aureus [16]) was 0.6 µg/mL (≈ 1.81 µM) and the MIC (Staphylococcus aureus [17]) was 3 µg/mL (≈ 9.05 µM). For the same compound, the MIC (Staphylococcus aureus [18]) was 12 µg/mL (≈ 36.2 µM) and the MIC (Staphylococcus aureus [19]) was 12 µg/mL (≈ 36.2 µM).
In the case of `CC[C@H]1OC(=O)[C@H](C)[C@@H](O[C@H]2C[C@@](C)(OC)[C@@H](O)[C@H](C)O2)[C@H](C)[C@@H](O[C@@H]2O[C@H](C)C[C@H](N(C)C)[C@H]2O)[C@](C)(O)C[C@@H](C)C(=O)[C@H](C)[C@@H](O)[C@]1(C)O` [ERYTHROMYCIN], the MIC50 (Streptococcus pneumoniae [20]) is reported as 0.06 µg/mL (≈ 0.0818 µM) and the MIC90 (Streptococcus pneumoniae [20]) is reported as 16 µg/mL (≈ 21.8 µM).
